Assay results published in ChEMBL document CHEMBL1909578, “New diarylureas and diarylamides containing 1,3,4-triarylpyrazole scaffold: Synthesis, antiproliferative evaluation against melanoma cell lines, ERK kinase inhibition, and molecular docking studies” (Eur J Med Chem, 2011).

Tests used:
[1] = Antiproliferative activity against human A375P cells after 48 hrs by MTT assay; type: functional, cell-based
Summary of the method: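 A375P cells grown in DMEM with 10% FBS and 1% penicillin/streptomycin at 37 °C, 5% CO2. Cells detached with 0.05% trypsin-0.02% EDTA, seeded at 5×10^3 cells/well, and left 24 h. Then exposed for 48 h to 12-point 3-fold serial dilutions. Viability read by MTT reduction, absorbance at 590 nm. IC50 derived from the concentration-response curve.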

LOX IMVI = assay: Antiproliferative activity against human LOXIMVI cells after 48 hrs by SRB assay; type: functional, cell-based
Summary of the method: (§1)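 NCI melanoma panel grown in RPMI 1640 with 5% FBS and 2 mM glutamine. Seeded at 5000–40,000 cells/well, then 24 h before dosing, with time-zero plates fixed. Five concentrations (10-fold or 1/2-log dilutions from DMSO stock) for 48 h. Cells TCA-fixed, stained with 0.4% SRB, read at 515 nm. IC50 is 50% reduction in net protein increase, from (Ti−Tz)/(C−Tz).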

M14 = assay: Antiproliferative activity against human M14 cells after 48 hrs by SRB assay; type: functional, cell-based; settings: M14, 48 h; summary of the method: as §1
MDA-MB-435 = assay: Antiproliferative activity against human MDA-MB-435 cells after 48 hrs by SRB assay; type: functional, cell-based; settings: MDA-MB-435, 48 h; summary of the method: as §1
SK-MEL-2 = assay: Antiproliferative activity against human SK-MEL-2 cells after 48 hrs by SRB assay; type: functional, cell-based; settings: SK-MEL-2, 48 h; summary of the method: as §1
SK-MEL-28 = assay: Antiproliferative activity against human SK-MEL-28 cells after 48 hrs by SRB assay; type: functional, cell-based; settings: SK-MEL-28, 48 h; summary of the method: as §1
SK-MEL-5 = assay: Antiproliferative activity against human SK-MEL-5 cells after 48 hrs by SRB assay; type: functional, cell-based; settings: SK-MEL-5, 48 h; summary of the method: as §1
UACC-257 = assay: Antiproliferative activity against human UACC257 cells after 48 hrs by SRB assay; type: functional, cell-based; settings: UACC-257, 48 h; summary of the method: as §1
UACC-62 = assay: Antiproliferative activity against human UACC62 cells after 48 hrs by SRB assay; type: functional, cell-based; settings: UACC-62, 48 h; summary of the method: as §1
[2] = target: Mitogen-activated protein kinase; ERK1/ERK2 (Homo sapiens) (UniProt P27361+P28482); assay: Inhibition of ERK1/2 phosphorylation in human A375P cells after 24 hrs by immunoblotting; type: cell-based
Sequence of Mitogen-activated protein kinase; ERK1/ERK2 (Homo sapiens) (P27361 whole entry, looked up): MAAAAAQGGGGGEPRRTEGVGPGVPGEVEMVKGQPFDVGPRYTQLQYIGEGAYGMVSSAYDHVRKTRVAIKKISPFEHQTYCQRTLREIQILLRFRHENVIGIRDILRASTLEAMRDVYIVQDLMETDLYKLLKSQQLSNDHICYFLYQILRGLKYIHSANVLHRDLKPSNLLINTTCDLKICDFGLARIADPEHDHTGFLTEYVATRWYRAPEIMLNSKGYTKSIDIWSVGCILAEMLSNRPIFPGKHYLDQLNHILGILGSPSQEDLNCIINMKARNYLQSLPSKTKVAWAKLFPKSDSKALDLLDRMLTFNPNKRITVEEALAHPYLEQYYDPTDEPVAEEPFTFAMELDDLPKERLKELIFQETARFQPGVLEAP
Sequence of Mitogen-activated protein kinase; ERK1/ERK2 (Homo sapiens) (P28482 whole entry, looked up): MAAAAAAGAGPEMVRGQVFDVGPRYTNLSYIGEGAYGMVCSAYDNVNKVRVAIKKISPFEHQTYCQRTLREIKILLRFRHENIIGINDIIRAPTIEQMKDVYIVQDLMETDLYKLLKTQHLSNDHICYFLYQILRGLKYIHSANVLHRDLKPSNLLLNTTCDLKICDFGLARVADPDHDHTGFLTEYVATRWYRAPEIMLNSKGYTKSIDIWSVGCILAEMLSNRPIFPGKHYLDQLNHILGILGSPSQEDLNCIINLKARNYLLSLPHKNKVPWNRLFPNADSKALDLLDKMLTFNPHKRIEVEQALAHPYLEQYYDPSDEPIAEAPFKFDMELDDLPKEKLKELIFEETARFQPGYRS
Summary of the method: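 A375P melanoma cells treated with 1, 3 and 10 μM compound for 24 h. Lysed in RIPA buffer, sonicated, centrifuged, and protein quantified by DC assay. Lysates run on SDS-PAGE and immunoblotted for phospho-ERK1/2, with β-actin as loading reference.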

| SMILES | IC50 [1] | IC50 (LOX IMVI) | IC50 (M14) | IC50 (MDA-MB-435) | IC50 (SK-MEL-2) | IC50 (SK-MEL-28) | IC50 (SK-MEL-5) | IC50 (UACC-257) | IC50 (UACC-62) | inhibition [2] |
| --- | --- | --- | --- | --- | --- | --- | --- | --- | --- | --- |
| COc1cc(-c2nn(-c3ccc(NC(=O)Nc4ccc(Cl)c(Cl)c4)cc3)cc2-c2ccncc2)ccc1Cl | > 20 µM | 1.98 µM | 2.56 µM | 2.87 µM | 3.44 µM | 3.94 µM | 2.84 µM | 3.17 µM | 3.35 µM | – |
| CNC(=O)c1cc(Oc2ccc(NC(=O)Nc3ccc(Cl)c(C(F)(F)F)c3)cc2)ccn1 [SORAFENIB] | 11.5 µM | – | – | – | – | – | – | – | – | – |
| COc1cc(-c2nn(-c3ccc(NC(=O)c4ccc(Cl)c(Cl)c4)cc3)cc2-c2ccncc2)ccc1Cl | 13 µM | 2.76 µM | 22.4 µM | 7.13 µM | 5.74 µM | 40.3 µM | 1.65 µM | > 100 µM | 6.34 µM | – |
| O=C(Nc1ccc(-n2cc(-c3ccncc3)c(-c3ccc(Cl)c(O)c3)n2)cc1)Nc1cc(C(F)(F)F)cc(C(F)(F)F)c1 | > 20 µM | 1.63 µM | 1.76 µM | 1.77 µM | 1.8 µM | 2.01 µM | 1.67 µM | 2.01 µM | 2.23 µM | – |
| O=C(Nc1ccc(-n2cc(-c3ccncc3)c(-c3ccc(Cl)c(O)c3)n2)cc1)c1ccc(Cl)c(Cl)c1 | 6.7 µM | 1.45 µM | 2.35 µM | 2.73 µM | 4.05 µM | 2.94 µM | 1.15 µM | 4.74 µM | 3.22 µM | Dose-dependent effect |
| O=C(Nc1ccc(-n2cc(-c3ccncc3)c(-c3ccc(Cl)c(O)c3)n2)cc1)Nc1ccc(Cl)c(Cl)c1 | 13.5 µM | – | – | – | – | – | – | – | – | – |
| O=C(Nc1ccc(-n2cc(-c3ccncc3)c(-c3ccc(Cl)c(O)c3)n2)cc1)c1ccc(Cl)c(C(F)(F)F)c1 | 6.8 µM | 0.36 µM | 0.84 µM | 1.2 µM | 1.58 µM | 1.08 µM | 1.07 µM | 2.55 µM | 2.03 µM | – |
| COc1cc(-c2nn(-c3ccc(NC(=O)c4ccc(Cl)c(C(F)(F)F)c4)cc3)cc2-c2ccncc2)ccc1Cl | 9.8 µM | 1.56 µM | 1.92 µM | 2.52 µM | 3.15 µM | 2.8 µM | 1.59 µM | 5.83 µM | 2.18 µM | – |
| COc1cc(-c2nn(-c3ccc(NC(=O)c4cc(C(F)(F)F)cc(C(F)(F)F)c4)cc3)cc2-c2ccncc2)ccc1Cl | > 20 µM | – | – | – | – | – | – | – | – | – |
| COc1cc(-c2nn(-c3ccc(NC(=O)Nc4cccc(Cl)c4Cl)cc3)cc2-c2ccncc2)ccc1Cl | > 20 µM | – | – | – | – | – | – | – | – | – |
| O=C(Nc1ccc(-n2cc(-c3ccncc3)c(-c3ccc(Cl)c(O)c3)n2)cc1)c1cc(C(F)(F)F)cc(C(F)(F)F)c1 | > 20 µM | 2.54 µM | 6.34 µM | 4.11 µM | 6.6 µM | 4.88 µM | 1.55 µM | 8.94 µM | 14.4 µM | – |
| O=C(Nc1ccc(-n2cc(-c3ccncc3)c(-c3ccc(Cl)c(O)c3)n2)cc1)c1cc(Cl)cc(Cl)c1 | 6.8 µM | 1.19 µM | 1.51 µM | 3.78 µM | 6.91 µM | 2.75 µM | 1.4 µM | 5.7 µM | 2.73 µM | – |
| O=C(Nc1ccc(-n2cc(-c3ccncc3)c(-c3ccc(Cl)c(O)c3)n2)cc1)Nc1cccc(Cl)c1Cl | 16.8 µM | – | – | – | – | – | – | – | – | – |
| COc1cc(-c2nn(-c3ccc(NC(=O)Nc4cc(C(F)(F)F)cc(C(F)(F)F)c4)cc3)cc2-c2ccncc2)ccc1Cl | 11.8 µM | 1.63 µM | 1.99 µM | 1.88 µM | 1.7 µM | 1.93 µM | 1.53 µM | 2.3 µM | 1.55 µM | – |
| COc1cc(-c2nn(-c3ccc(NC(=O)Nc4ccc(Cl)c(C(F)(F)F)c4)cc3)cc2-c2ccncc2)ccc1Cl | 14 µM | 1.43 µM | 1.74 µM | 1.6 µM | 1.63 µM | 1.88 µM | 1.57 µM | 1.64 µM | 1.77 µM | – |
| O=C(Nc1ccc(-n2cc(-c3ccncc3)c(-c3ccc(Cl)c(O)c3)n2)cc1)Nc1ccc(Cl)c(C(F)(F)F)c1 | 14.9 µM | 1.44 µM | 1.43 µM | 1.32 µM | 1.7 µM | 1.63 µM | 1.53 µM | 1.51 µM | 1.7 µM | – |
| COc1cc(-c2nn(-c3ccc(NC(=O)c4cc(Cl)cc(Cl)c4)cc3)cc2-c2ccncc2)ccc1Cl | > 20 µM | 3.09 µM | 7.39 µM | > 100 µM | > 100 µM | > 100 µM | 12 µM | > 100 µM | 4.58 µM | – |
